Reference: ChEMBL document CHEMBL4689842, “EUbOPEN Chemogenomics Library wave 1” (2021)

Key:
Format in all cases: toxicity, cell-based
[1] = test system: Fibroblast; test: Multiplex assay against human fibroblast
How it was run: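 Live cells carried four stains from seeding: Hoechst33342, BioTracker Green Microtubule Cytoskeleton Dye, MitoTracker Red and Annexin V Alexa Fluor 680. They were imaged on a CQ1 microscope at 37°C and 5% CO2 after compound addition. Using CellPathfinder machine-learning gating, cells were split into Hoechst high-intensity objects or normal cells, normal cells into healthy, pyknosed or fragmented nuclei, and pyknosed cells into mitotic or apoptotic; tubulin, mitochondrial-mass and membrane-permeability phenotypes are per cents of healthy-nucleus cells.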

[2] = test system: U2OS; test: Incucyte cell viability with U2OS; conditions: human, 10 µM, compound concentration 10 uM; further: filed as whole numbers so only -1 and 0 and 1 occur
[3] = test system: HEK-293T; test: Incucyte cell viability with HEK293T; conditions: human, 10 µM, compound concentration 10 uM; further: filed as whole numbers so only -1 and 0 and 1 occur
[4] = 12 h, 1 µM, compound concentration 1 uM, replicate 1
[5] = 12 h, 1 µM, compound concentration 1 uM, replicate 2
[6] = 12 h, 10 µM, compound concentration 10 uM, replicate 1
[7] = 12 h, 10 µM, compound concentration 10 uM, replicate 2
[8] = 24 h, 1 µM, compound concentration 1 uM, replicate 1
[9] = 24 h, 1 µM, compound concentration 1 uM, replicate 2
[10] = 24 h, 10 µM, compound concentration 10 uM, replicate 1
[11] = 24 h, 10 µM, compound concentration 10 uM, replicate 2
[12] = 6 h, replicate number 1, timepoint 6 hours
[13] = 12 h, replicate number 1, timepoint 12 hours
[14] = 18 h, replicate number 1, timepoint 18 hours
[15] = 24 h, replicate number 1, timepoint 24 hours

Cc1cn(-c2cc(NC(=O)c3ccc4c(c3)CN(c3cncnc3)C[C@@H]4C)cc(C(F)(F)F)c2)cn1
Population Apoptotic (%) [1, 4]: 81%
Population Fragmented Nuclei (%) [1, 4]: 31%
Population Healthy Nuclei (%) [1, 4]: 50%
Population Hoechst High Intensity Objects (%) [1, 4]: 15%
Population Membrane Permeable-Phenotype (%) [1, 4]: 7%
Population Mitochondria Different-Phenotype (%) [1, 4]: 4%
Population Mitotic Cells (%) [1, 4]: 18%
Population Normal (%) [1, 4]: 84%
Population Pyknosed Nuclei (%) [1, 4]: 17%
Population Tubulin-Different-Phenotype (%) [1, 4]: 9%
Total Cell Count [1, 4]: 147
Population Apoptotic (%) [1, 5]: 42%
Population Fragmented Nuclei (%) [1, 5]: 58%
Population Healthy Nuclei (%) [1, 5]: 31%
Population Hoechst High Intensity Objects (%) [1, 5]: 30%
Population Membrane Permeable-Phenotype (%) [1, 5]: 0%
Population Mitochondria Different-Phenotype (%) [1, 5]: 9%
Population Mitotic Cells (%) [1, 5]: 57%
Population Normal (%) [1, 5]: 70%
Population Pyknosed Nuclei (%) [1, 5]: 10%
Population Tubulin-Different-Phenotype (%) [1, 5]: 22%
Total Cell Count [1, 5]: 100
Population Apoptotic (%) [1, 6]: 71%
Population Fragmented Nuclei (%) [1, 6]: 33%
Population Healthy Nuclei (%) [1, 6]: 49%
Population Hoechst High Intensity Objects (%) [1, 6]: 13%
Population Mitochondria Different-Phenotype (%) [1, 6]: 5%
Population Mitotic Cells (%) [1, 6]: 28%
Population Normal (%) [1, 6]: 86%
Population Pyknosed Nuclei (%) [1, 6]: 17%
Population Tubulin-Different-Phenotype (%) [1, 6]: 23%
Total Cell Count [1, 6]: 141
Population Apoptotic (%) [1, 7]: 75%
Population Fragmented Nuclei (%) [1, 7]: 67%
Population Healthy Nuclei (%) [1, 7]: 18%
Population Hoechst High Intensity Objects (%) [1, 7]: 36%
Population Membrane Permeable-Phenotype (%) [1, 7]: 10%
Population Mitochondria Different-Phenotype (%) [1, 7]: 50%
Population Mitotic Cells (%) [1, 7]: 25%
Population Normal (%) [1, 7]: 63%
Population Pyknosed Nuclei (%) [1, 7]: 14%
Population Tubulin-Different-Phenotype (%) [1, 7]: 40%
Total Cell Count [1, 7]: 87
Population Apoptotic (%) [1, 8]: 92%
Population Fragmented Nuclei (%) [1, 8]: 35%
Population Healthy Nuclei (%) [1, 8]: 45%
Population Hoechst High Intensity Objects (%) [1, 8]: 19%
Population Membrane Permeable-Phenotype (%) [1, 8]: 11%
Population Mitochondria Different-Phenotype (%) [1, 8]: 1%
Population Mitotic Cells (%) [1, 8]: 7%
Population Normal (%) [1, 8]: 80%
Population Pyknosed Nuclei (%) [1, 8]: 19%
Population Tubulin-Different-Phenotype (%) [1, 8]: 7%
Total Cell Count [1, 8]: 172
Population Apoptotic (%) [1, 9]: 42%
Population Fragmented Nuclei (%) [1, 9]: 51%
Population Healthy Nuclei (%) [1, 9]: 37%
Population Hoechst High Intensity Objects (%) [1, 9]: 28%
Population Membrane Permeable-Phenotype (%) [1, 9]: 13%
Population Mitochondria Different-Phenotype (%) [1, 9]: 8%
Population Mitotic Cells (%) [1, 9]: 57%
Population Normal (%) [1, 9]: 71%
Population Pyknosed Nuclei (%) [1, 9]: 11%
Population Tubulin-Different-Phenotype (%) [1, 9]: 17%
Total Cell Count [1, 9]: 87
Population Apoptotic (%) [1, 10]: 66%
Population Fragmented Nuclei (%) [1, 10]: 36%
Population Healthy Nuclei (%) [1, 10]: 48%
Population Hoechst High Intensity Objects (%) [1, 10]: 16%
Population Membrane Permeable-Phenotype (%) [1, 10]: 3%
Population Mitochondria Different-Phenotype (%) [1, 10]: 10%
Population Mitotic Cells (%) [1, 10]: 33%
Population Normal (%) [1, 10]: 83%
Population Pyknosed Nuclei (%) [1, 10]: 15%
Population Tubulin-Different-Phenotype (%) [1, 10]: 26%
Total Cell Count [1, 10]: 161
Population Apoptotic (%) [1, 11]: 57%
Population Fragmented Nuclei (%) [1, 11]: 66%
Population Healthy Nuclei (%) [1, 11]: 20%
Population Hoechst High Intensity Objects (%) [1, 11]: 36%
Population Membrane Permeable-Phenotype (%) [1, 11]: 9%
Population Mitochondria Different-Phenotype (%) [1, 11]: 18%
Population Mitotic Cells (%) [1, 11]: 42%
Population Normal (%) [1, 11]: 63%
Population Pyknosed Nuclei (%) [1, 11]: 12%
Population Tubulin-Different-Phenotype (%) [1, 11]: 36%
Total Cell Count [1, 11]: 85
Growth Rate ([2]; 0 h, replicate number 1, timepoint 0 hours): 0
Growth Rate [2, 12]: 0
Growth Rate [2, 13]: 0
Growth Rate ([2]; 12 h, replicate number 2, timepoint 12 hours): 1
Growth Rate [2, 14]: 0
Growth Rate [2, 15]: 0
Growth Rate [3, 12]: 0
Growth Rate [3, 13]: 0
Growth Rate [3, 14]: 0
Growth Rate [3, 15]: 0
